# Key:
# [1] = Oral bioavailability in rat when dosed in a suspension of 1% methocel; format: ADME, organism-based; settings: in vivo
# Summary of the method: (§1)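 Fasted animals (24 h without food). Oral dose by gavage as a 1% methocel suspension. Intravenous dose given by indwelling jugular vein cannula in rat and by peripheral venipuncture in dog and cynomolgus monkey, in saline or 20% PEG 200. iv/po doses in mg/kg: rat 2/10, 5/20 or 5/12; dog 2/5 or 1/5; monkey 1/5. F (%) is the mean of at least three determinations.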
# [2] = Oral bioavailability in cynomolgus monkey (dosed in a suspension of 1% methocel); format: ADME, organism-based, Macaca fascicularis; settings: in vivo; summary of the method: as §1
# [3] = Partition coefficient (logP); format: physicochemical; settings: octanol/water
# Summary of the method: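 Log P determined experimentally by standard octanol/water partitioning.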
# [4] = organism: Homo sapiens; experiment: % Free drug present in human plasma.; format: ADME, organism-based
# [5] = Oral bioavailability in cynomolgus monkey (dose 5 mg/kg); format: ADME, organism-based, Macaca fascicularis; settings: in vivo; summary of the method: as §1
# [6] = target: T1, Chymotrypsinogen A (Bos taurus, UniProt P00766); experiment: Binding affinity was evaluated on serine protease Chymotrypsinogen; format: single protein
# [7] = organism: Homo sapiens; experiment: Concentration of compound in plasma required to double the activated partial thromboplastin time in human measured as 2(APTT) value; format: functional, cell-free
# Summary of the method: (§2)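 2 × APTT is the inhibitor concentration in plasma required to double the activated partial thromboplastin time.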
# [8] = organism: Rattus norvegicus; experiment: Concentration of compound in plasma required to double the activated partial thromboplastin time in rat measured as 2(APTT) value; format: functional, cell-free; summary of the method: as §2
# [9] = organism: Rattus norvegicus; experiment: (§3) % Free drug present in rat plasma.; format: functional
# [10] = target: T2, Serine protease 1 (Homo sapiens, UniProt P07477); experiment: Binding affinity was evaluated on serine protease trypsin.
# [11] = The concentration in plasma; format: ADME, cell-free
# Summary of the method: (§4)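 Rat carotid artery FeCl₃-induced thrombosis model. Compound in saline vehicle infused iv at 10 μg/kg/min for 120 min before the FeCl₃ insult. Plasma drug concentration measured. Saline vehicle controls run alongside.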
# [12] = Oral bioavailability in dog (dosed in a suspension of 1% methocel); format: ADME, organism-based, Canis lupus familiaris; settings: in vivo; summary of the method: as §1
# [13] = target: Prothrombin (Homo sapiens, UniProt P00734); experiment: Binding affinity was evaluated on serine protease thrombin.
# [14] = organism: Rattus norvegicus; experiment: The final concentration in plasma of rat carotid artery FeCl3 induced thrombosis model; format: ADME, organism-based; summary of the method: as §4
# [15] = target: Plasminogen (Homo sapiens, UniProt P00747); experiment: Binding affinity was evaluated on serine protease plasmin.
# [16] = target: Plasma kallikrein (Homo sapiens, UniProt P03952); experiment: Binding affinity was evaluated on serine protease plasma kallikrein.; format: cell-free
# [17] = target: Tissue-type plasminogen activator (Homo sapiens, UniProt P00750); experiment: Binding affinity was evaluated on serine protease TPA.
# [18] = organism: Rattus norvegicus; experiment: as §3; format: ADME, organism-based
# [19] = Oral bioavailability in rats when dosed in a suspension of 1% methocel; format: ADME, organism-based; settings: rat, in vivo; summary of the method: as §1
# [20] = The 2(APTT) value is defined as the concentration of compound in plasma required to double the activated partial thromboplastin time in human; format: functional; summary of the method: as §2
# [21] = target: T1, Chymotrypsinogen A; experiment: Selectivity was evaluated as the binding affinity between thrombin versus Chymotrypsinogen
# [22] = target: T2, Serine protease 1; experiment: Selectivity was evaluated as the binding affinity between thrombin versus trypsin.
# Chain of Plasminogen (P00747 97-580 limits assumed): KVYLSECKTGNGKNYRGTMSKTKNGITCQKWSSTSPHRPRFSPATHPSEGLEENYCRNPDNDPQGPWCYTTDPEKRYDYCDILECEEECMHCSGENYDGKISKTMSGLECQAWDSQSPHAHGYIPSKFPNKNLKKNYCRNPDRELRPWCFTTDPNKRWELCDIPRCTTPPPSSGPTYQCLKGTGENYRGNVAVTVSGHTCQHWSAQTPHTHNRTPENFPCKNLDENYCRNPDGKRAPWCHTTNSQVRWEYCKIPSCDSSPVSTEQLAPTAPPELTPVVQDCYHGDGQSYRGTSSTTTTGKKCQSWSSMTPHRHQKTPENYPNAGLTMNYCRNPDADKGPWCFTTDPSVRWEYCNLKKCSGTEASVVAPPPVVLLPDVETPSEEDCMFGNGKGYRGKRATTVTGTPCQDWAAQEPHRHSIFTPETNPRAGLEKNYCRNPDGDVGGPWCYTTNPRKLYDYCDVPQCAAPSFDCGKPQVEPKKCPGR
# Chain of Plasminogen (P00747 581-810 limits assumed): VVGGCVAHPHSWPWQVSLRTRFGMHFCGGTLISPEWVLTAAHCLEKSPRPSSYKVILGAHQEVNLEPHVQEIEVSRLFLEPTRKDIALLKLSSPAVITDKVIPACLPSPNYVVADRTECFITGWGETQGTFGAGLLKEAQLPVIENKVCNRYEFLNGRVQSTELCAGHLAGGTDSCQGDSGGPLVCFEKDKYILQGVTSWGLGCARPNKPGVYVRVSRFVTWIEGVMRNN
# T2 sequence (P07477 whole entry): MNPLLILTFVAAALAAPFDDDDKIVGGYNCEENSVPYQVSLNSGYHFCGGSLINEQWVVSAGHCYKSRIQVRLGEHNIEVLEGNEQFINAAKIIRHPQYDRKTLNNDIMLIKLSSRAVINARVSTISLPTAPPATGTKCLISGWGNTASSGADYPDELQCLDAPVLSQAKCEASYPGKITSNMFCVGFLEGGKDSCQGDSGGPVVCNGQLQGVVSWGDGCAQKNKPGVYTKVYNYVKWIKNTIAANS
# Chain of Plasma kallikrein (P03952 20-390 limits assumed): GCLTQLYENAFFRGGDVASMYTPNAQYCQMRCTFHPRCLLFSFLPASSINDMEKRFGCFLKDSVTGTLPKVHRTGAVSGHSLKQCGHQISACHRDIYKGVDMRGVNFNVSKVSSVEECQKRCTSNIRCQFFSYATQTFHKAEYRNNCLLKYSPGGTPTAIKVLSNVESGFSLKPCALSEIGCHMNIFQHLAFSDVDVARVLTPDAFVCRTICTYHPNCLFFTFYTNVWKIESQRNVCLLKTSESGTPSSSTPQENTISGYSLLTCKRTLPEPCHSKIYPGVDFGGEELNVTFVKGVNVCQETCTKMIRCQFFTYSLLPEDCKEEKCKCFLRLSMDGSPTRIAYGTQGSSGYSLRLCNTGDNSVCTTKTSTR
# Chain of Plasma kallikrein (P03952 391-638 limits assumed): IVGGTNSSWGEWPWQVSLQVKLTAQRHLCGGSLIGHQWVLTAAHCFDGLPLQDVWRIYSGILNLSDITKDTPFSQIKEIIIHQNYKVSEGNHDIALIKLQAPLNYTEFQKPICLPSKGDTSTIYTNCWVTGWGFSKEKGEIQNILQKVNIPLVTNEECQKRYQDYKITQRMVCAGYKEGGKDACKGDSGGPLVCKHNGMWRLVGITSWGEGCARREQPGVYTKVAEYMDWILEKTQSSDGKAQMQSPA
# Chain of Tissue-type plasminogen activator (P00750 whole entry): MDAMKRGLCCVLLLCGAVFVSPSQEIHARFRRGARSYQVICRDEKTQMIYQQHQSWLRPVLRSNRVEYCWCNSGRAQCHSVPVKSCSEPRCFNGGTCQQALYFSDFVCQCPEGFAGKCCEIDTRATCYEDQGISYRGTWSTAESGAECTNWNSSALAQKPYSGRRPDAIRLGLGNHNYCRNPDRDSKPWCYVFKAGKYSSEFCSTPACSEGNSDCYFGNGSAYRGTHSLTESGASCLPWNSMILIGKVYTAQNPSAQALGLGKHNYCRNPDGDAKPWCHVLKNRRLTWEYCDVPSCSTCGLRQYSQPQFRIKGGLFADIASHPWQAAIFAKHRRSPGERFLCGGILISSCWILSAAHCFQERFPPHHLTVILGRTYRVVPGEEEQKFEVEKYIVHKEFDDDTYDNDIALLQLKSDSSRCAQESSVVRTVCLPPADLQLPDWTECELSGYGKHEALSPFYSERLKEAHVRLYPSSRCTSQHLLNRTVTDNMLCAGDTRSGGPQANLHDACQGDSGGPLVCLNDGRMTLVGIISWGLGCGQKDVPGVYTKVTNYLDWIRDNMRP
SMILES,Ki [13] [µM],bioavailability [1] [%],logP [3],Free [4] [%],Ki [6] [µM],Concentration [7] [µM],Concentration [8] [µM],Ki [10] [µM],concentration [14] [nM],Ki [15] [µM],Ki [16] [µM],Ki [17] [µM],further results
CCNC(=O)COc1ccc(Cl)cc1CNC(=O)[C@@H]1CCCN1C(=O)[C@H](N)C1CCCCC1,,10,2.07,15,71,0.41,0.38,23,,,,,bioavailability [2]: 63%; bioavailability [5]: 63%; Free [9]: 14%; concentration [11]: 794 nM; bioavailability [12]: 40%
N[C@@H](C(=O)N1CCC[C@H]1C(=O)NCc1cc(Cl)ccc1Cl)C1CCCCC1,0.005,23,2.63,4,49,0.95,,29,329,691,586,19,Free [18]: 9%
N[C@@H](C(=O)N1CCC[C@H]1C(=O)NCc1cc(Cl)ccc1OCC(=O)NC1CC1)C1CCCCC1,,20,2.04,12,67,0.35,0.42,18,,113,79,36,bioavailability [2]: 34%; bioavailability [5]: 34%; Free [9]: 11%
"CC1CNc2c(cccc2S(=O)(=O)N[C@@H](CCCNC(=N)N)C(=O)N2CCC(C)C[C@@H]2C(=O)O)C1 (single isomer, unassigned) [ARGATROBAN]",,,,,,,,,,,,,2*APTT [20]: 0.28 µM
NC(=O)COc1ccc(Cl)cc1CNC(=O)[C@@H]1CCCN1C(=O)[C@H](N)C1CCCCC1,0.0005,,1.96,26,131,0.25,0.31,9,726,152,816,11,Free [18]: 7%
NC(C(=O)N1CCC[C@H]1C(=O)NCc1cc(Cl)ccc1Cl)C(c1ccccc1)c1ccccc1 (stereo partly specified),,,> 3.1,,,,,,,,,,Ki [21]: > 50 µM; Ki [22]: 7 µM; bioavailability [12]: 45%

# The next lines start with results.
Ki [13] [µM],SMILES,bioavailability [1] [%],logP [3],Free [4] [%],Ki [6] [µM],Concentration [7] [µM],Concentration [8] [µM],Ki [10] [µM],concentration [14] [nM],Ki [15] [µM],Ki [16] [µM],Ki [17] [µM],further results
0.00045,CCOC(=O)COc1ccc(Cl)cc1CNC(=O)[C@@H]1CCCN1C(=O)[C@H](N)C1CCCCC1,,,,,,,,,,,,
0.02,CCN(CC)C(=O)CN[C@@H](C(=O)N1CCC[C@H]1C(=O)NCc1ccccc1Cl)C1CCCCC1,,,,,,,,,,,,
0.0025,N[C@@H](C(=O)N1CCC[C@H]1C(=O)NCc1cc(Cl)ccc1O)C1CCCCC1,,,,,,,,,,,,
0.00031,CCN(CC)C(=O)CN[C@@H](C(=O)N1CCC[C@H]1C(=O)NCc1cc(Cl)ccc1Cl)C1CCCCC1,,2.67,,174,,,27,245,244,399,29,bioavailability [19]: 10%

# — ChEMBL document CHEMBL1131061, “Design and synthesis of a series of potent and orally bioavailable noncovalent thrombin inhibitors that utilize nonbasic groups in the P1 position” (J Med Chem, 1998)
